Reference: paper PMC8114154 (Journal of Applied Glycoscience, 2019)

Legend:
AsojAgdL = assay: glucose release; format: biochemical, Aspergillus sojae; details: 20 mM MES pH 6.0, 40 °C, 60 min
How it was run: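 Recombinant enzyme expressed in A. nidulans, purified by His-Trap affinity then Superdex 200 gel filtration. Incubated with substrates at various concentrations for 60 min at 40 °C. Stopped with 10 % oxalic acid and 10 min boiling. Released glucose quantified by glucose assay kit. Km from nonlinear-regression Michaelis–Menten fit of initial velocities over the low-concentration range only.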

AnigAgdA = target: T1, AnigAgdA (Aspergillus niger, UniProt P56526); assay: glucose release, fit of v = Vmax[S]/; format: biochemical; details: 20 mM acetate pH 4.0, 40 °C, 60 min; substrate inhibition
T1 sequence (P56526 26-985): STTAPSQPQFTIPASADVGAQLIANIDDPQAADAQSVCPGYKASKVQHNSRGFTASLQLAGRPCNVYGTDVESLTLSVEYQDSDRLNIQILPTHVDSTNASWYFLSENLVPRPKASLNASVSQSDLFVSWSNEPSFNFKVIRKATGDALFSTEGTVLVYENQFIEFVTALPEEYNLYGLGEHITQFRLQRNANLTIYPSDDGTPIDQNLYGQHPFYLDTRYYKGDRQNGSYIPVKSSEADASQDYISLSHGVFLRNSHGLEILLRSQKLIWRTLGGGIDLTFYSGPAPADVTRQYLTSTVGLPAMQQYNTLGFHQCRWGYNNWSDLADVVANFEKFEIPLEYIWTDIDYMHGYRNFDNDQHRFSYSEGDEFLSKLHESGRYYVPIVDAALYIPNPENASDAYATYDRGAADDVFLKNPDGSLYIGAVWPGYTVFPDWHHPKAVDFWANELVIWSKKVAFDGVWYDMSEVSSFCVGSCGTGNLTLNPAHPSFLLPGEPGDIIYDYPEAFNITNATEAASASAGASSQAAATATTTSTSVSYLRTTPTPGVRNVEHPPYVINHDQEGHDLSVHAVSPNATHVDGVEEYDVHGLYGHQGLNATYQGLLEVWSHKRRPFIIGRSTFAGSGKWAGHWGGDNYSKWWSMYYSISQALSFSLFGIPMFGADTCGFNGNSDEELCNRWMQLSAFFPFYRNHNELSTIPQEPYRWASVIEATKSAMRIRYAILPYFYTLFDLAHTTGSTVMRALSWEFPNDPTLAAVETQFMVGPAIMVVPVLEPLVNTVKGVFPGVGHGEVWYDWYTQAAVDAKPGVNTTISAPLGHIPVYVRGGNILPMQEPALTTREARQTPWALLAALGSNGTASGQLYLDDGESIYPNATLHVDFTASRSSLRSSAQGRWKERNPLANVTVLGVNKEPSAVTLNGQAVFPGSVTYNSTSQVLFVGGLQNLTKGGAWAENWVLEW

[1] = low substrate range only (substrate inhibition)

| Compound | Km (AsojAgdL) | Km (AsojAgdL; [1]) | Ki (AnigAgdA) |
| --- | --- | --- | --- |
| OC[C@H]1O[C@H](OC[C@H]2O[C@H](OC[C@H]3O[C@H](OC[C@H]4O[C@H](OC[C@H]5O[C@H](OC[C@H]6OC(O)[C@H](O)[C@@H](O)[C@@H]6O)[C@H](O)[C@@H](O)[C@@H]5O)[C@H](O)[C@@H](O)[C@@H]4O)[C@H](O)[C@@H](O)[C@@H]3O)[C@H](O)[C@@H](O)[C@@H]2O)[C@H](O)[C@@H](O)[C@@H]1O (stereo partly shown) [Isomaltohexaose] | 1100 ± 200 µM |  |  |
| OC[C@H]1O[C@H](OC[C@H]2O[C@H](OC[C@H]3O[C@H](OC[C@H]4O[C@H](OC[C@H]5OC(O)[C@H](O)[C@@H](O)[C@@H]5O)[C@H](O)[C@@H](O)[C@@H]4O)[C@H](O)[C@@H](O)[C@@H]3O)[C@H](O)[C@@H](O)[C@@H]2O)[C@H](O)[C@@H](O)[C@@H]1O (stereo partly shown) [Isomaltopentaose] | 900 ± 100 µM |  |  |
| OC[C@H]1O[C@H](OC[C@H]2OC(O)[C@H](O)[C@@H](O)[C@@H]2O)[C@H](O)[C@@H](O)[C@@H]1O (stereo partly shown) [Isomaltose] | 2000 ± 300 µM |  |  |
| OC[C@H]1O[C@H](OC[C@H]2O[C@H](OC[C@H]3O[C@H](OC[C@H]4OC(O)[C@H](O)[C@@H](O)[C@@H]4O)[C@H](O)[C@@H](O)[C@@H]3O)[C@H](O)[C@@H](O)[C@@H]2O)[C@H](O)[C@@H](O)[C@@H]1O (stereo partly shown) [Isomaltotetraose] | 2400 ± 800 µM |  |  |
| OC[C@H]1O[C@H](OC[C@H]2O[C@H](OC[C@H]3OC(O)[C@H](O)[C@@H](O)[C@@H]3O)[C@H](O)[C@@H](O)[C@@H]2O)[C@H](O)[C@@H](O)[C@@H]1O (stereo partly shown) [Isomaltotriose] | 500 ± 100 µM |  |  |
| OC[C@H]1O[C@H](O[C@H]2C(O)O[C@H](CO)[C@@H](O)[C@@H]2O)[C@H](O)[C@@H](O)[C@@H]1O (stereo partly shown) [Kojibiose] | 2100 ± 300 µM |  |  |
| OC[C@H]1O[C@H](O[C@H]2[C@H](O)[C@@H](O)[C@@H](O[C@H]3[C@H](O)[C@@H](O)[C@@H](O[C@H]4[C@H](O)[C@@H](O)[C@@H](O[C@H]5[C@H](O)[C@@H](O)[C@@H](O[C@H]6[C@H](O)[C@@H](O)C(O)O[C@@H]6CO)O[C@@H]5CO)O[C@@H]4CO)O[C@@H]3CO)O[C@@H]2CO)[C@H](O)[C@@H](O)[C@@H]1O (stereo partly shown) [Maltohexaose] |  | 900 ± 100 µM | 30.8 ± 7.0 mM |
| OC[C@H]1O[C@H](O[C@H]2[C@H](O)[C@@H](O)[C@@H](O[C@H]3[C@H](O)[C@@H](O)[C@@H](O[C@H]4[C@H](O)[C@@H](O)[C@@H](O[C@H]5[C@H](O)[C@@H](O)C(O)O[C@@H]5CO)O[C@@H]4CO)O[C@@H]3CO)O[C@@H]2CO)[C@H](O)[C@@H](O)[C@@H]1O (stereo partly shown) [Maltopentaose] |  | 900 ± 100 µM | 19.6 ± 2.2 mM |
| OC[C@H]1O[C@H](O[C@H]2[C@H](O)[C@@H](O)C(O)O[C@@H]2CO)[C@H](O)[C@@H](O)[C@@H]1O (stereo partly shown) [Maltose] | 2200 ± 300 µM |  | 12.0 ± 3.6 mM |
| OC[C@H]1O[C@H](O[C@H]2[C@H](O)[C@@H](O)[C@@H](O[C@H]3[C@H](O)[C@@H](O)[C@@H](O[C@H]4[C@H](O)[C@@H](O)C(O)O[C@@H]4CO)O[C@@H]3CO)O[C@@H]2CO)[C@H](O)[C@@H](O)[C@@H]1O (stereo partly shown) [Maltotetraose] |  | 1600 ± 100 µM |  |
| OC[C@H]1O[C@H](O[C@H]2[C@H](O)[C@@H](O)[C@@H](O[C@H]3[C@H](O)[C@@H](O)C(O)O[C@@H]3CO)O[C@@H]2CO)[C@H](O)[C@@H](O)[C@@H]1O (stereo partly shown) [Maltotriose] |  | 2000 µM | 3.8 ± 0.7 mM |
| OC[C@H]1O[C@H](O[C@H]2[C@H](O)[C@@H](CO)OC(O)[C@@H]2O)[C@H](O)[C@@H](O)[C@@H]1O (stereo partly shown) [Nigerose] | 2500 ± 400 µM |  |  |
